Screening data (PubChem)
SR-BI HDL uptake = blocks mouse SR-BI lipid uptake from DiI-HDL; inhibition, % at 12.5 µM; 320,000 tested, 0.96% active; Q61009; ldlA[mSR-BI] CHO cells, DiI-HDL uptake fluorescence, 3 h;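 active = mean replicate inhibition of at least 70% and a set share of replicates each scoring 70 or more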
PKA-R2B activ = activates the human PKA-R2B holoenzyme complex | PKA-R2B holoenzyme dissociation, Cy5-IP20 fluorescence polarization; R2B truncated from residue 108, S112A mutant; 0% DMSO only, 100% 113 µM cGMP | P22694+P31323 | 340,000 tested, 0.079% active | AID 504700 | activation, % at 11.4 µM;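 active = activation above a cutoff set at the mean over all compounds plus 3 SD, cut at about 18% in these data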;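 note: higher means more holoenzyme dissociation and a rise in polarization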
PKA-R1A act = activates the PKA-R1A holoenzyme complex; P00514+P68181; PKA-R1A dissociation, Cy5-IP20 fluorescence polarization; scaled: DMSO 0%, 113 µM cGMP 100%; activation, % at 11.4 µM; 340,000 tested, 0.083% active;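 active = percent activation above the mean of all tested compounds plus 3 SD, cut at about 19% in these data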;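 note: higher means more PKAc released from R1A so a rise in polarization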
CDK5 inh = CDK5/p35 (human) kinase inhibition. Recombinant CDK5/p35, ADP-Glo luminescence, 60 min. inhibition, % at 10 µM. 330,000 tested, 0.01% active. AID 488839;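 active = highest replicate inhibition of at least 50% and at least 75% of replicates reaching 50%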
SR-BI DiI-HDL act = enhances SR-BI lipid uptake from DiI-HDL | AID 504775 | activation, % at 12.5 µM | CHO ldlA[mSR-BI] cells, DiI-HDL uptake fluorescence, 3 h; 100 = double the neutral-control signal | 320,000 tested, 0.096% active;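 active = mean replicate activation of at least 60% and every replicate at or above 60%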
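Assay system: CHO ldlA[mSR-BI] cells, LDL receptor-null, SR-BI overexpressing; medium: Ham's F12 with 0.5% BSA, HEPES 25 mM, pH 7.4; also added: DiI-HDL 10 µg/mL; timing: 3 h uptake period with compound, 37 °C; signal: DiI fluorescence, bottom read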
dFosB act = mouse delta FosB homodimer activation | P13346 | purified delta FosB, TAMRA-CDK5 oligo fluorescence polarization; percent of positive-control signal above neutral wells | activation, % at 25 µM | 340,000 tested, 0.99% active | AID 493131;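 active = mean activation above about 17%, with every replicate also reaching it, limit read from the data, passing the limit was not always enough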
R1A FP artifact = fluorescence polarization artifact in PKA-R1A activator counter-screen; shares compounds with PKA-R1A act; Cy5-IP20 peptide alone, fluorescence polarization artifact counterscreen; 280 tested, 7% active; activation, % at 11.4 µM;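 active = mean activation over triplicate runs exceeds the adjusted cutoff derived for the parent primary screen, cut at about 19% in these data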;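 note: no PKA protein present so any polarization rise reflects compound interference; higher means stronger polarization artifact and likely false positive in parent screen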
PKA-R1A act conf = PKA-R1A complex activation, confirmation. shares compounds with PKA-R1A act. Cy5-IP20 fluorescence polarization, PKA-R1A holoenzyme dissociation. activation, % at 11.4 µM. 280 tested, 9% active;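 active = mean activation over replicate wells exceeds the adjusted hit threshold taken from the earlier primary screen, cut at about 20% in these data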
Target sequence (P00514 whole entry, looked up): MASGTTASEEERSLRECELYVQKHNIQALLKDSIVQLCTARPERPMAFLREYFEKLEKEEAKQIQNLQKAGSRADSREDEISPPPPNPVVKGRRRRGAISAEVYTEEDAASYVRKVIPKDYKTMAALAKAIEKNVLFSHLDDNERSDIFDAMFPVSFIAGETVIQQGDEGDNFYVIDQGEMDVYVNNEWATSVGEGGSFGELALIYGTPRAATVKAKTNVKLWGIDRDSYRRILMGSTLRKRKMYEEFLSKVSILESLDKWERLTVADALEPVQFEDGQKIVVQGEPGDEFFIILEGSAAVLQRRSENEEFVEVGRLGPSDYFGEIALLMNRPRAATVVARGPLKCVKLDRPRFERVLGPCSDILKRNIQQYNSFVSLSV
Hits are given with their value; n = inactive; x = not tested or not shown. A selection: hits, their analogues and other compounds. The true share with any hit is near 2.1%.

SMILES	SR-BI HDL uptake	PKA-R2B activ	PKA-R1A act	CDK5 inh	SR-BI DiI-HDL act	dFosB act	R1A FP artifact	PKA-R1A act conf
CCc1cccc(NC(=O)CCc2nc3sc4c(c3c(=O)[nH]2)CCCC4)c1	n	n	n	n	n	n	x	x
CC(=O)c1ccc(NC(=O)CSc2nnc(NC(=O)C3CC3)s2)cc1	n	n	n	n	n	n	x	x
Nn1c(SCC(=O)Nc2ccc3c(c2)OCO3)nnc1-c1ccccc1	n	n	n	n	n	n	x	x
C[C@@H]1CN([C@@H](C)CO)C(=O)c2cc(C#CCN(C)C)cnc2O[C@H]1CN(C)Cc1ccc2c(c1)OCO2	x	n	n	x	x	x	x	x
CCC(C)(C)n1nnnc1C(c1cc2cccc(C)c2[nH]c1=O)N1CCN(C(=O)c2ccco2)CC1 (configuration not stated)	n	n	19	n	n	n	n	n
O=C(COC(=O)C1CC(=O)N(Cc2ccco2)C1)Nc1ccc(F)cc1F (configuration not stated)	n	n	20	n	n	n	n	n
NS(=O)(=O)c1ccc2nc(NC(=O)c3ccc4ncsc4c3)sc2c1	n	n	n	n	n	n	x	x
CS(=O)(=O)c1ccc(Cl)c(NC(=O)COC(=O)c2c(Cl)cccc2Cl)c1	n	n	n	n	n	n	x	x
CN(Cc1ccccc1)c1ccc(C(CC(N)=O)NC(=O)c2ccc(Br)cc2)cc1[N+](=O)[O-] (configuration not stated)	n	n	25	n	n	n	19	19
CCc1cc(C(=O)OC)c(NC(=O)CC2NCCNC2=O)s1 (configuration not stated)	n	n	25	n	n	n	n	n
CCCS(=O)(=O)c1ccc(COC(=O)c2ccc(NC(C)=O)cc2)cc1	n	n	22	n	n	n	n	n
COc1ccc(/C=C(\C#N)C(=O)OCCNC(=O)c2ccncc2)cc1	n	n	20	n	n	n	n	n
Cc1ccc(S(=O)(=O)NN=Cc2ccco2)cc1	x	n	22	x	x	x	n	n
COc1ccccc1Oc1coc2cc(OCC(N)=O)ccc2c1=O	n	n	19	n	n	n	n	n
Cc1c(Br)cc(C(=O)NC2CCCCC2)c(C)c1C	n	n	23	n	n	n	n	n
CCOC(=O)c1c(C)[nH]c(C(=O)OCC(=O)Nc2ccc(Cl)cn2)c1C	n	n	n	n	n	n	x	x
CCC(=O)c1cn(CC(=O)Nc2ccc(OC)cc2)c2ccccc12	n	n	n	n	n	n	x	x
COc1ccc(CN(C)CC(=O)NC(=O)NCc2ccccc2)cc1OC	n	n	21	n	n	n	n	n
CN(C)CCCNC(=S)N(CCN(C)C)Cc1cc2cc3c(cc2[nH]c1=O)OCCO3	n	n	n	n	n	n	x	x
COc1ccccc1CCNC(=O)C(=O)c1cn(CC(=O)N2CCOCC2)c2ccccc12	n	n	19	n	n	n	n	n
Cc1ccc(S(=O)(=O)NCCn2cnc([N+](=O)[O-])n2)cc1	n	n	21	n	n	n	n	n
Nc1nc(SCC(=O)NC2CCCCC2)n[nH]1	n	n	n	n	n	n	x	x
CC(C)c1c(C(=O)N/N=C/c2ccc3c(c2)OCO3)nnn1-c1nonc1N	n	n	n	n	n	n	x	x
O=C(NCCN1CCOCC1)C(=O)NCC1OCCN1S(=O)(=O)c1ccc(Cl)cc1 (configuration not stated)	x	n	n	x	x	x	x	x
COc1cc(/C=N/Nc2nnc3c(n2)[nH]c2ccccc23)ccc1O	n	n	n	n	n	n	x	x
O=C(O)COc1ccccc1/C=N/NC(=O)c1cc(-c2ccccc2)nc2ccccc12	x	n	n	n	x	n	x	x
Cc1cccc(C2c3[nH]c4ccccc4c3CCN2Cc2cccn2-c2ncccn2)c1 (configuration not stated)	n	n	n	n	n	n	x	x
Cc1ccc(NC(=O)CSc2nnc(NC(=O)C3CC3)s2)cc1C	x	n	n	n	x	n	x	x
